Results published in ChEMBL document CHEMBL4004837, “Synthesis and Characterization of Urofuranoic Acids: In Vivo Metabolism of 2-(2-Carboxyethyl)-4-methyl-5-propylfuran-3-carboxylic Acid (CMPF) and Effects on in Vitro Insulin Secretion” (J Med Chem, 2017).

Tests used:
Plasma [1] = assay: (§1) Drug metabolism in CD1 mouse plasma assessed as diacylglycerol conjugate formation at 6 mg/kg, ip dosed once daily for 3 days followed by dosing of 1:1 mixtures of 2-(2-Carboxyethyl)-4-methyl-5-(1-propyl-1-13C)furan-3-carboxylic Acid and test compound on day 4 and 5 measured 1 hr post dose on day 5 by HPLC-MS analysis; format: ADME, organism-based; settings: in vivo
How it was run: (§2)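 CMPF given 6 mg/kg i.p. once daily for three days. On days four and five, 1:1 mixtures of stable-isotope-labelled and unlabelled CMPF were dosed. Mice were killed 1 h after the day-five dose. Plasma, adipose, muscle and liver were collected and analysed by HPLC-MS (MS/MS for product ions). Metabolites were identified by their distinctive isotope patterns from the labelled/unlabelled mixture.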

Liver [2] = assay: as §1, with “liver” for “plasma”, “monoacylglycerol” for “diacylglycerol”; format: ADME, organism-based; settings: in vivo
How it was run: (§3)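 Mice received CMPF 6 mg/kg intraperitoneally for three days, then 1:1 labeled/unlabeled CMPF mixtures on days four and five. On day five they were euthanized 1 h post-dose, and plasma, adipose, muscle and liver were collected. Samples were analysed by HPLC-MS, with MS/MS of product ions. Metabolites were identified by the distinctive isotope patterns from the 1:1 label mixture.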

Plasma [3] = assay: (§4) Drug metabolism in CD1 mouse plasma assessed as monoacylglycerol conjugate formation at 6 mg/kg, ip dosed once daily for 3 days followed by dosing of 1:1 mixtures of 2-(2-Carboxyethyl)-4-methyl-5-propyl-(3-13C-furan)-3-13Ccarboxylateand test compound on day 4 and 5 measured 1 hr post dose on day 5 by HPLC-MS analysis; format: ADME, organism-based; settings: in vivo; how it was run: as §2
[4] = (§5) Drug metabolism in CD1 mouse adipose assessed as glycerol conjugate formation at 6 mg/kg, ip dosed once daily for 3 days followed by dosing of 1:1 mixtures of 2-(2-(Carboxy-13C)ethyl)-4-methyl-5-propylfuran-3-carboxylic-2-13C Acid and test compound on day 4 and 5 measured 1 hr post dose on day 5 by HPLC-MS analysis; format: ADME, organism-based, Adipose tissue; settings: in vivo; how it was run: as §3
Liver [5] = assay: as §1, with “liver” for “plasma”, “2-(2-(Carboxy-13C)ethyl)-4-methyl-5-propylfuran-3-carboxylic-2-13C” for “2-(2-Carboxyethyl)-4-methyl-5-(1-propyl-1-13C)furan-3-carboxylic”; format: ADME, organism-based; settings: in vivo; how it was run: as §3
[6] = as §4, with “muscle” for “plasma”; format: ADME, organism-based, Muscle tissue; settings: in vivo; how it was run: as §3
CYP3A4 = CYP3A4 (Homo sapiens, UniProt P08684); assay: Inhibition of human microsomal CYP3A4 at 10 uM after 3 mins by single quad LC/MS analysis; format: ADME; settings: microsomes
Chain of CYP3A4 (P08684 whole entry, the tested form may be a part): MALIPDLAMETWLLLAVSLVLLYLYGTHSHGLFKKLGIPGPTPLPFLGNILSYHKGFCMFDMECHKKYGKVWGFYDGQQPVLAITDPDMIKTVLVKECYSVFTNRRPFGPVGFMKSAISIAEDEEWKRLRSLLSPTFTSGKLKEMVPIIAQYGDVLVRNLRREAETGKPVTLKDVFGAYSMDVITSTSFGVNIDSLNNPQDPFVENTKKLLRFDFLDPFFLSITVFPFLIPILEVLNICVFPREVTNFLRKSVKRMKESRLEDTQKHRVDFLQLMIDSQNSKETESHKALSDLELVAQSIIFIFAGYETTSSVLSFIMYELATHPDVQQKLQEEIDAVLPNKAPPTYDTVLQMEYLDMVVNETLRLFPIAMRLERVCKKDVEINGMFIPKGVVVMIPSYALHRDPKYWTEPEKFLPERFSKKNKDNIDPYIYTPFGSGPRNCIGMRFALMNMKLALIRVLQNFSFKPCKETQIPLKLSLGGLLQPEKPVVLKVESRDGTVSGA

Liver [7] = assay: as §1, with “liver” for “plasma”, “loss of C2 carboxyl during fragmentation” for “diacylglycerol conjugate formation”; format: ADME, organism-based; settings: in vivo; how it was run: as §3
Plasma [8] = assay: (§6) Drug metabolism in CD1 mouse plasma assessed as oxidative metabolites formation at 6 mg/kg, ip dosed once daily for 3 days followed by dosing of 1:1 mixtures of 2-(2-(Carboxy-13C)ethyl)-4-methyl-5-propylfuran-3-carboxylic-2-13C Acid and test compound on day 4 and 5 measured 1 hr post dose on day 5 by HPLC-MS analysis; format: ADME, organism-based; settings: in vivo; how it was run: as §2
[9] = as §1, with “muscle” for “plasma”, “monoacylglycerol” for “diacylglycerol”; format: ADME, organism-based, Muscle tissue; settings: in vivo; how it was run: as §3
[10] = as §1, with “adipose” for “plasma”, “loss of C2 carboxyl during fragmentation” for “diacylglycerol conjugate formation”; format: ADME, organism-based, Adipose tissue; settings: in vivo; how it was run: as §3
[11] = (§7) Drug metabolism in CD1 mouse muscle assessed as oxidative metabolites formation at 6 mg/kg, ip dosed once daily for 3 days followed by dosing of 1:1 mixtures of 2-(2-Carboxyethyl)-4-methyl-5-propyl-(3-13C-furan)-3-13Ccarboxylateand test compound on day 4 and 5 measured 1 hr post dose on day 5 by HPLC-MS analysis; format: ADME, organism-based, Muscle tissue; settings: in vivo; how it was run: as §2
[12] = as §1, with “muscle” for “plasma”, “loss of C2 carboxyl during fragmentation” for “diacylglycerol conjugate formation”; format: ADME, organism-based, Muscle tissue; settings: in vivo; how it was run: as §3
Plasma [13] = assay: as §1, with “glucuronide” for “diacylglycerol”; format: ADME, organism-based; settings: in vivo; how it was run: as §2
Liver [14] = assay: as §7, with “liver” for “muscle”; format: ADME, organism-based; settings: in vivo; how it was run: as §3
[15] = (§8) Drug metabolism in CD1 mouse adipose assessed as loss of C2 carboxyl during fragmentation at 6 mg/kg, ip dosed once daily for 3 days followed by dosing of 1:1 mixtures of 2-(2-Carboxyethyl)-4-methyl-5-propyl-(3-13C-furan)-3-13Ccarboxylate and test compound on day 4 and 5 measured 1 hr post dose on day 5 by HPLC-MS analysis; format: ADME, organism-based, Adipose tissue; settings: in vivo; how it was run: as §3
[16] = as §6, with “adipose” for “plasma”, “2-(2-Carboxyethyl)-4-methyl-5-(1-propyl-1-13C)furan-3-carboxylic” for “2-(2-(Carboxy-13C)ethyl)-4-methyl-5-propylfuran-3-carboxylic-2-13C”; format: ADME, organism-based, Adipose tissue; settings: in vivo; how it was run: as §3
[17] = as §8, with “muscle” for “adipose”; format: ADME, organism-based, Muscle tissue; settings: in vivo; how it was run: as §3
Plasma [18] = assay: as §1, with “2-(2-(Carboxy-13C)ethyl)-4-methyl-5-propylfuran-3-carboxylic-2-13C” for “2-(2-Carboxyethyl)-4-methyl-5-(1-propyl-1-13C)furan-3-carboxylic”; format: ADME, organism-based; settings: in vivo; how it was run: as §2
[19] = as §6, with “adipose” for “plasma”; format: ADME, organism-based, Adipose tissue; settings: in vivo; how it was run: as §3
Plasma [20] = assay: as §4, with “2-(2-(Carboxy-13C)ethyl)-4-methyl-5-propylfuran-3-carboxylic-2-13C Acid and” for “2-(2-Carboxyethyl)-4-methyl-5-propyl-(3-13C-furan)-3-13Ccarboxylateand”; format: ADME, organism-based; settings: in vivo; how it was run: as §2
Hepatocyte = assay: Cytotoxicity against mouse primary hepatocytes assessed as fold change in capase3/7 activity by Caspase-Glo 3/7 assay relative to DMSO; format: cell-based
[21] = Suppression of KCl-stimulated insulin secretion in mouse pancreatic islet at 200 uM incubated for 24 hrs followed by KCl stimulation for 20 mins by HTRF assay; format: ADME, cell-based
How it was run: (§9)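 Mouse islets treated with compounds at 200 µM. Insulin secretion was then measured under low- and high-glucose GSIS conditions and under KCl stimulation, and intracellular insulin content was measured. Mean of n = 4-5 experiments with SEM.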

[22] = AUC in mouse at 1 mg/kg, iv; format: ADME, organism-based; settings: in vivo
[23] = as §1, with “adipose” for “plasma”; format: ADME, organism-based, Adipose tissue; settings: in vivo; how it was run: as §3
[24] = as §4, with “muscle” for “plasma”, “glycerol” for “monoacylglycerol”; format: ADME, organism-based, Muscle tissue; settings: in vivo; how it was run: as §3
[25] = as §5, with “muscle” for “adipose”, “monoacylglycerol” for “glycerol”; format: ADME, organism-based, Muscle tissue; settings: in vivo; how it was run: as §3
[26] = as §4, with “muscle” for “plasma”, “diacylglycerol” for “monoacylglycerol”; format: ADME, organism-based, Muscle tissue; settings: in vivo; how it was run: as §3
[27] = Effect on insulin content in glucose-stimulated mouse pancreatic islet at 200 uM incubated for 24 hrs followed by glucose stimulation for 20 mins by HTRF assay; format: ADME, cell-based; how it was run: as §9

Drug metabolism (Plasma [1]): Metabolite_Notdetected
Drug metabolism (Liver [2]): Metabolite_Notdetected
Drug metabolism (Plasma [3]): Metabolite_Notdetected
Drug metabolism [4]: Metabolite_Notdetected
Drug metabolism (Liver [5]): Metabolite_Notdetected
Drug metabolism [6]: Metabolite_Notdetected
inhibition at 0.05 h, 10 µM (CYP3A4): 0%
Drug metabolism (Liver [7]): Metabolite_Detected
Drug metabolism (Plasma [8]): Metabolite_Notdetected
Drug metabolism [9]: Metabolite_Notdetected
Drug metabolism [10]: Metabolite_Detected
Drug metabolism [11]: Metabolite_Notdetected
Drug metabolism [12]: Metabolite_Detected
Drug metabolism (Plasma [13]): Metabolite_Detected
Drug metabolism (Liver [14]): Metabolite_Notdetected
Drug metabolism [15]: Metabolite_Detected
Drug metabolism [16]: Metabolite_Notdetected
Drug metabolism [17]: Metabolite_Detected
Drug metabolism (Plasma [18]): Metabolite_Notdetected
Drug metabolism [19]: Metabolite_Notdetected
Drug metabolism (Plasma [20]): Metabolite_Notdetected
AUC [22]: 89.3 µM·h
Drug metabolism [23]: Metabolite_Notdetected
Drug metabolism [24]: Metabolite_Notdetected
Drug metabolism [25]: Metabolite_Notdetected
Drug metabolism [26]: Metabolite_Notdetected
Structure (SMILES): CCCc1oc(CCC(=O)O)c(C(=O)O)c1C
fold change (FC) (Hepatocyte): 0.7 to 0.8
Activity [21]: Toxic
Activity [27]: Non-Toxic
